Data on 13 compounds can be found in ChEMBL document CHEMBL1130330, “Synthesis of gonadotropin-releasing hormone III analogs. Structure-antitumor activity relationships” (1997).

The species named for assay [1] is Homo sapiens. The assay is described as follows: (§1) The concentration to inhibit colony formation of MCF-7 human tumor cell lines. Format: functional, MCF7. Summed up: (§2)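 Clonogenic assay on human tumor cell lines, with each peptide at 50 (unit as printed). Colony formation reflects cell survival. Results are given as % inhibition of colony formation relative to untreated controls, mean ± deviation.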

For assay [2], the system named is MCF7. The assay can be described thus: The concentration to inhibit cell proliferation of MCF-7 human tumor cell lines. Format: functional. In a few lines: (§3)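 Cell proliferation assay with peptide treatment. Cells are released from Petri dishes by trypsinization and counted directly. Results are expressed as percentage of control values.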
For assay [3], the system named is PC-3. The assay is described as follows: The concentration to inhibit cell proliferation of PC3 human tumor cell lines using the sulforhodamine B assay. Format: functional. In a few lines:
(§4)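 Sulforhodamine B assay with each peptide at 50 (unit as printed). Dye bound to cells is quantified spectrophotometrically. Results are expressed as % inhibition relative to control, mean ± deviation.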

The test system of assay [4] is MDA-MB-231. The assay is described as follows: The concentration to inhibit colony formation of MDA-MB-231 human tumor cell lines. Format: functional. Summed up: as §2
Assay [5] relates to MDA-MB-231. The assay is described as follows: The concentration to inhibit cell proliferation of MDA-MB-231 human tumor cell lines using the sulforhodamine B assay. Format: functional. In a few lines:
as §4
(In general: The SRB assay estimates cell density from bound dye.)

The test system of assay [6] is PC-3. The assay can be described thus: The concentration to inhibit colony formation of PC3 human tumor cell lines. Format: functional. In a few lines: as §2
The subject of assay [7] is LNCaP. The assay can be described thus: The concentration to inhibit cell proliferation of LNCaP human tumor cell lines. Format: functional.
In assay [8] the test system is MCF7. The assay is described as §1. Format: functional. Summed up: as §2
In assay [9] the test system is MDA-MB-231. The assay can be described thus: The concentration to inhibit cell proliferation of MDA-MB-231 human tumor cell lines. Format: functional. Summed up: as §3
The subject of assay [10] is Ishikawa. The assay can be described thus: The concentration to inhibit colony formation of Ishikawa human tumor cell lines. Format: functional. Summed up: as §2
Assay [11] deals with LNCaP. The assay can be described thus: The concentration to inhibit cell proliferation of LNCaP human tumor cell lines using the sulforhodamine B assay. Format: functional. In a few lines: as §4
The test system of assay [12] is MCF7. The assay is described as follows: The concentration to inhibit cell proliferation of MCF-7 human tumor cell lines using the sulforhodamine B assay. Format: functional. Summed up: as §4
For assay [13], the system named is PC-3. The assay is described as follows: The concentration to inhibit cell proliferation of PC3 human tumor cell lines. Format: functional. In a few lines:
as §3

By Inhibition is commonly meant the relative decrease from the control value, in per cent. Low values mean a weak effect, high ones a strong effect.

Square brackets hold non-standard residues; d marks the D form. Peptide text beside a SMILES is read from it. pGlu = O=C1CC[C@@H](C(=O)O)N1

Turning to `NCCCC[C@H](NC(=O)[C@H](Cc1c[nH]c2ccccc12)NC(=O)[C@H](CC(=O)O)NC(=O)[C@H](Cc1c[nH]cn1)NC(=O)[C@H](CO)NC(=O)[C@H](Cc1c[nH]c2ccccc12)NC(=O)[C@H](Cc1c[nH]cn1)NC(=O)[C@@H]1CCC(=O)N1)C(=O)N1CCC[C@H]1C(=O)NCC(N)=O`, the Inhibition in assay [1] came out at 18%; in [2], 18%; in assay [3] it was 12%; in assay [4], 44%; in assay [5], 19%; in assay [6], 21%. Besides, the Inhibition in assay [7] is 32%; in [8], 45%; in assay [9] it was 18%; in assay [10] it was 18%; in [11], 40%; in assay [12], 20%. The Inhibition in assay [13] is listed as 14%.
With `NCCCC[C@H](NC(=O)[C@H](Cc1ccccc1)NC(=O)[C@H](CC(=O)O)NC(=O)[C@H](Cc1c[nH]cn1)NC(=O)[C@H](CO)NC(=O)[C@H](Cc1c[nH]c2ccccc12)NC(=O)[C@H](Cc1c[nH]cn1)NC(=O)[C@@H]1CCC(=O)N1)C(=O)N1CCC[C@H]1C(=O)NCC(N)=O`, the Inhibition in assay [4] is listed as 21%; in [8], 26%.
In the case of `NCCCC[C@H](NC(=O)[C@H](Cc1c[nH]c2ccccc12)NC(=O)[C@H](CC(=O)O)NC(=O)[C@H](Cc1c[nH]cn1)NC(=O)[C@H](CO)NC(=O)[C@H](Cc1c[nH]c2ccccc12)NC(=O)[C@H](Cc1c[nH]cn1)NC(=O)[C@@H]1CCC(=O)N1)C(=O)N1CC=C[C@H]1C(=O)NCC(N)=O`, the Inhibition in assay [3] stood at 14%; in assay [4], 42%; in assay [5], 18%; in assay [6] it was 19%; in assay [8] it was 42%; in assay [10] it was 21%. This compound also registered an Inhibition in [12] of 19%.
As to `C[C@@H](NC(=O)[C@@H]1CCCN1C(=O)[C@H](CCCCN)NC(=O)[C@H](Cc1c[nH]c2ccccc12)NC(=O)[C@H](CC(=O)O)NC(=O)[C@H](Cc1c[nH]cn1)NC(=O)[C@H](CO)NC(=O)[C@H](Cc1c[nH]c2ccccc12)NC(=O)[C@H](Cc1c[nH]cn1)NC(=O)[C@@H]1CCC(=O)N1)C(N)=O`, the Inhibition is on record as 2% in assay [3]; 15% in assay [4]; 8% in assay [5]; 3% in assay [6]; 4% in assay [8]; 6% in assay [10]. In assay [12], this compound returned an Inhibition of 8%.
On to `NCCCC[C@H](NC(=O)[C@H](Cc1cn(C=O)c2ccccc12)NC(=O)[C@H](CC(=O)O)NC(=O)[C@H](Cc1c[nH]cn1)NC(=O)[C@H](CO)NC(=O)[C@H](Cc1cn(C=O)c2ccccc12)NC(=O)[C@H](Cc1c[nH]cn1)NC(=O)[C@@H]1CCC(=O)N1)C(=O)N1CC=C[C@H]1C(=O)NCC(N)=O`, for which the Inhibition in [4] turned out to be 32%; in assay [6], 20%; in assay [8] it was 31%; in assay [10] it was 24%.
As for `CC(C)C[C@H](NC(=O)CNC(=O)[C@H](Cc1ccc(O)cc1)NC(=O)[C@H](CO)NC(=O)[C@H](Cc1c[nH]c2ccccc12)NC(=O)[C@H](Cc1c[nH]cn1)NC(=O)[C@@H]1CCC(=O)N1)C(=O)N[C@@H](CCCN=C(N)N)C(=O)N1CCC[C@H]1C(=O)NCC(N)=O`, the Inhibition in assay [4] stood at 29%; in [6] it was 15%; in assay [8], 27%; in assay [10], 17%.
Consider `NC(=O)CNC(=O)[C@@H]1CCCN1C(=O)[C@@H]1CCCCNC(=O)C[C@H](NC(=O)[C@H](Cc2c[nH]cn2)NC(=O)[C@H](CO)NC(=O)[C@H](Cc2c[nH]c3ccccc23)NC(=O)[C@H](Cc2c[nH]cn2)NC(=O)[C@@H]2CCC(=O)N2)C(=O)N[C@@H](Cc2c[nH]c3ccccc23)C(=O)N1`, for which the Inhibition in assay [3] is recorded as 11%; in assay [4], 27%; in assay [5], 16%; in assay [6], 18%; in [8] it was 44%; in assay [10] it was 16%. This compound also yielded an Inhibition in assay [12] of 20%.
`NCCCC[C@H](NC(=O)[C@H](Cc1c[nH]c2ccccc12)NC(=O)[C@H](Cc1c[nH]cn1)NC(=O)[C@@H]1CCC(=O)N1)C(=O)N[C@@H](Cc1c[nH]cn1)C(=O)N[C@@H](CC(=O)O)C(=O)N[C@@H](Cc1c[nH]c2ccccc12)C(=O)N[C@@H](CCCCN)C(=O)N1CCC[C@H]1C(=O)NCC(N)=O`: the Inhibition was 35% in [4], 15% in [6], 40% in assay [8] and 21% in assay [10].
The matching figures for `CC(=O)NCCCC[C@H](NC(=O)[C@H](Cc1c[nH]c2ccccc12)NC(=O)[C@H](Cc1c[nH]cn1)NC(=O)[C@@H]1CCC(=O)N1)C(=O)N[C@@H](Cc1c[nH]cn1)C(=O)N[C@@H](CC(=O)O)C(=O)N[C@@H](Cc1c[nH]c2ccccc12)C(=O)N[C@@H](CCCCN)C(=O)N1CCC[C@H]1C(=O)NCC(N)=O`: 42%, 12%, 52% and 14%.
Consider `NCCCC[C@H](NC(=O)[C@H](Cc1c[nH]c2ccccc12)NC(=O)[C@H](CCC(=O)O)NC(=O)[C@H](Cc1c[nH]cn1)NC(=O)[C@H](CO)NC(=O)[C@H](Cc1c[nH]c2ccccc12)NC(=O)[C@H](Cc1c[nH]cn1)NC(=O)[C@@H]1CCC(=O)N1)C(=O)N1CCC[C@H]1C(=O)NCC(N)=O`, for which the Inhibition in assay [3] amounted to 12%; in assay [4], 25%; in assay [5], 27%; in assay [6], 20%; in [8], 44%; in assay [10], 5%. For the same compound, in assay [12], the Inhibition worked out at 17%.
With `NCCCC[C@H](NC(=O)[C@H](CO)NC(=O)[C@H](Cc1c[nH]c2ccccc12)NC(=O)[C@H](Cc1c[nH]cn1)NC(=O)[C@@H]1CCC(=O)N1)C(=O)N[C@H]1CC(=O)NCCCC[C@@H](C(=O)N2CCC[C@H]2C(=O)NCC(N)=O)NC(=O)[C@H](Cc2c[nH]c3ccccc23)NC1=O`, the Inhibition is given as 16% in assay [3]; 27% in assay [4]; 21% in assay [5]; 11% in assay [6]; 44% in [8]; 13% in assay [10]. Moreover, in [12], the Inhibition came to 19%.
Regarding `NCCCC[C@H](NC(=O)[C@H](CO)NC(=O)[C@H](Cc1c[nH]c2ccccc12)NC(=O)[C@H](Cc1c[nH]cn1)NC(=O)[C@@H]1CCC(=O)N1)C(=O)N[C@@H](CC(=O)O)C(=O)N[C@@H](Cc1c[nH]c2ccccc12)C(=O)N[C@@H](CCCCN)C(=O)N1CCC[C@H]1C(=O)NCC(N)=O`, the Inhibition was found to be 4% in assay [4]; 2% in assay [5]; 0% in [6]; 5% in assay [8]; 6% in assay [10]; 4% in assay [12].
Turning to `CCNC(=O)[C@@H]1CCCN1C(=O)[C@H](CCCCN)NC(=O)[C@H](Cc1c[nH]c2ccccc12)NC(=O)[C@H](CC(=O)O)NC(=O)[C@H](Cc1c[nH]cn1)NC(=O)[C@H](CO)NC(=O)[C@H](Cc1c[nH]c2ccccc12)NC(=O)[C@H](Cc1c[nH]cn1)NC(=O)[C@@H]1CCC(=O)N1` ([pGlu]HWSHDWKP-NHEt), the Inhibition in [3] was 15%; in assay [4], 27%; in [5], 32%; in [6] it was 22%; in [8], 28%; in assay [10] it was 13%. In assay [12], this compound came in with an Inhibition of 20%.
